Assay results from ChEMBL document CHEMBL1212775, “A novel class of meso-tetrakis-porphyrin derivatives exhibits potent activities against hepatitis C virus genotype 1b replicons in vitro” (Antimicrob Agents Chemother, 2010).
Active and inactive are the calls of the source. The calls are words filed in the database; no cut-off is given here.

What was measured:
Hepatitis C virus [1] = assay: Antiviral activity against Hepatitis C virus genotype 1b Con1 infected in human Huh-luc/neo-ET replicon cells assessed as inhibition of viral rebound dosed at 300 nM incubated for 12 days followed by compound removal and reintroduction of 250 ug/ml G418 measured after 9 days post compound withdrawal; format: functional, organism-based; conditions: Hepacivirus hominis
How it was run: (§1)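 Huh-luc/neo-ET cells were seeded at 2 × 10^5 per well and kept without G418 for 12 days with DMSO or up to 1 μM drug. Cells were split every 3 days, with medium and drug renewed. Drug was then removed and 250 μg/ml G418 added for 12 more days, sampling at confluence. HCV 5′UTR RNA was measured by one-step qRT-PCR, normalised to β-actin and expressed relative to mock. Viability was read by CellTiter-Glo as % of mock.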

Hepatitis C virus [2] = assay: Antiviral activity against Hepatitis C virus genotype 1b Con1 infected in human Huh-luc/neo-ET replicon cells assessed as inhibition of viral rebound dosed at 1 uM incubated for 12 days followed by compound removal and reintroduction of 250 ug/ml G418 measured after 9 days post compound withdrawal; format: functional, organism-based; conditions: Hepacivirus hominis; how it was run: as §1
Hepatitis C virus [3] = assay: Antiviral activity against Hepatitis C virus genotype 1b Con1 infected in human Huh-luc/neo-ET replicon cells assessed as reduction in viral RNA level after 48 hrs by RT-PCR; format: functional, organism-based, Hepacivirus hominis
How it was run: (§2)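 Cells seeded at 1 × 10^5 per well and treated with DMSO or compound up to 250 nM for 24, 48 or 72 h. Total RNA diluted to 50 ng/μl. Replicon RNA (5′ UTR) measured in triplicate by one-step qRT-PCR, normalized to β-actin mRNA, and expressed as percent of mock control. Three independent repeats.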

Hepatitis C virus [4] = assay: Antiviral activity against Hepatitis C virus genotype 1b Con1 infected in human Huh-luc/neo-ET replicon cells assessed as inhibition of virus-induced cytopathic effect after 24 hrs by luciferase reporter assay; format: functional, organism-based, Hepacivirus hominis
How it was run: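 Huh-luc/neo-ET cells seeded at 1 × 10^5 per well and treated with DMSO or serially diluted compound up to 250 nM. Harvested at 24 or 48 h. Luciferase run in triplicate and RLU normalized to total protein (Bradford), expressed as percent of mock control. Three independent repeats averaged.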

Hepatitis C virus [5] = assay: Antiviral activity against Hepatitis C virus genotype 1b Con1 infected in human Huh-luc/neo-ET replicon cells assessed as reduction of virus-induced cytopathic effect after 72 hrs by luciferase reporter assay; format: functional, organism-based, Hepacivirus hominis
How it was run: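 Replicon cells grown without G418, seeded at 5 × 10^3 per well, treated next day in duplicate with serial dilutions (DMSO control) at 37°C for 72 h. After a PBS wash, cells lysed in ice-cold passive lysis reagent and firefly luciferase RLU read as percent of compound-free control. EC50 by nonlinear regression of the dose-effect curve.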

Hepatitis C virus [6] = assay: Antiviral activity against Hepatitis C virus genotype 1b Con1 infected in human Huh-luc/neo-ET replicon cells assessed as inhibition of viral rebound dosed at 300 nM incubated for 9 days followed by compound removal and reintroduction of 250 ug/ml G418 measured after 15 days post compound withdrawal; format: functional, organism-based; conditions: Hepacivirus hominis
How it was run: (§3)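 In a separate run, Huh-luc/neo-ET replicon cells were treated for 9 days without G418. Drug was then withdrawn and cells were kept for a 15-day rebound period under G418 selection. Surviving cells were scored as the fraction of the population that outlasted selection.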

Hepatitis C virus [7] = assay: Antiviral activity against Hepatitis C virus genotype 1b Con1 infected in human Huh-luc/neo-ET replicon cells assessed as reduction in viral RNA level after 24 hrs by RT-PCR; format: functional, organism-based, Hepacivirus hominis; how it was run: as §2
Hepatitis C virus [8] = assay: Antiviral activity against Hepatitis C virus genotype 1b Con1 infected in human Huh-luc/neo-ET replicon cells assessed as reduction of replicon luciferase signal after 72 hrs by luciferase reporter assay in presence of 40% fetal bovine serum; format: functional, organism-based, Hepacivirus hominis
How it was run: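 Huh-luc/neo-ET cells without G418, incubated with serially diluted compounds in medium containing 5%, 10%, 20% or 40% (vol/vol) FBS. Firefly luciferase read after 72 h. EC50 from dose-effect curves. The 0% value is a theoretical EC50 extrapolated from the plot of EC50 versus serum level. Means ± SD of three independent experiments.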

Hepatitis C virus [9] = assay: Antiviral activity against Hepatitis C virus genotype 1b Con1 infected in human Huh-luc/neo-ET replicon cells assessed as viral replicon survival dosed at 300 nM incubated for 9 days followed by compound removal and reintroduction of 250 ug/ml G418 measured after 15 days post compound withdrawal; format: functional, Hepacivirus hominis; how it was run: as §3
Hepatitis C virus [10] = assay: Antiviral activity against Hepatitis C virus genotype 1b Con1 infected in human Huh-luc/neo-ET replicon cells assessed as viral replicon survival dosed at 50 nM incubated for 12 days followed by compound removal and reintroduction of 250 ug/ml G418 measured after 12 days post compound withdrawal; format: functional, Hepacivirus hominis; how it was run: as §1

O=C(O)c1cc(C(=O)O)cc(-c2ccc(-c3c4nc(c(-c5ccc(-c6cc(C(=O)O)cc(C(=O)O)c6)cc5)c5ccc([nH]5)c(-c5ccc(-c6cc(C(=O)O)cc(C(=O)O)c6)cc5)c5ccc([nH]5)c(-c5ccc(-c6cc(C(=O)O)cc(C(=O)O)c6)cc5)c5nc3C=C5)C=C4)cc2)c1
inhibition (Hepatitis C virus [1]): Active
inhibition (Hepatitis C virus [2]): Active
EC50 (Hepatitis C virus [3]): 36.2 nM
inhibition (Hepatitis C virus [3]; Hepacivirus hominis): Dose-dependent effect
EC50 (Hepatitis C virus [4]): 57.8 nM
inhibition (Hepatitis C virus [4]; Hepacivirus hominis): Dose-dependent effect
EC50 (Hepatitis C virus [5]): 17.6 nM
inhibition (Hepatitis C virus [5]; Hepacivirus hominis): Dose-dependent effect
inhibition (Hepatitis C virus [6]): Active
EC50 (Hepatitis C virus [7]): 67.8 nM
inhibition (Hepatitis C virus [7]; Hepacivirus hominis): Dose-dependent effect
EC50 (Hepatitis C virus [8]): 69 nM
Survival (Hepatitis C virus [9]): 0.4%
Survival (Hepatitis C virus [10]): 13.1%
